Experimental data reported in ChEMBL document CHEMBL4145605, “Evodialones A and B: Polyprenylated Acylcyclopentanone Racemates with a 3-Ethyl-1,1-diisopentyl-4-methylcyclopentane Skeleton from Evodia lepta” (2018).
Converted amounts (≈) assume the structure as drawn.

Tests used:
Format in all cases: functional
Bacillus subtilis = assay: Antibacterial activity against Bacillus subtilis ATCC 21332 measured after 16 hrs by turbidimetric method; conditions: ATCC 21332, 16 h
Method in brief: (§1)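 In vitro panel of four Gram-positive bacteria, three Gram-negative bacteria and six fungal strains. Activity is reported as MIC in μM. Culture and assay protocols follow an earlier method, with details in the Supporting Information.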

[1] = system: Staphylococcus epidermidis; assay: Antibacterial activity against Staphylococcus epidermidis ATCC 12228 measured after 16 hrs by turbidimetric method; conditions: ATCC 12228, 16 h; method in brief: as §1
[2] = system: Meyerozyma guilliermondii; assay: Antifungal activity against Candida guilliermondii ATCC 6260 measured after 48 hrs by turbidimetric method; conditions: ATCC 6260, 48 h; method in brief: as §1
Nakaseomyces glabratus = assay: Antifungal activity against Candida glabrata ATCC 2001 measured after 48 hrs by turbidimetric method; conditions: CBS 138, 48 h; method in brief: as §1
Escherichia coli = assay: Antibacterial activity against Escherichia coli ATCC 25922 measured after 16 hrs by turbidimetric method; conditions: ATCC 25922, 16 h; method in brief: as §1
Enterobacter cloacae = assay: Antibacterial activity against Enterobacter cloacae ATCC 700323 measured after 16 hrs by turbidimetric method; conditions: ATCC 700323, 16 h; method in brief: as §1
Klebsiella pneumoniae = assay: Antibacterial activity against Klebsiella pneumoniae ATCC 700603 measured after 16 hrs by turbidimetric method; conditions: Klebsiella pneumoniae, 700603, 16 h; method in brief: as §1
Clavispora lusitaniae = assay: Antifungal activity against Candida lusitaniae ATCC 34449 measured after 48 hrs by turbidimetric method; conditions: ATCC 34449, 48 h; method in brief: as §1
Candida albicans = assay: Antifungal activity against Candida albicans ATCC 60193 measured after 48 hrs by turbidimetric method; conditions: ATCC 60193, 48 h; method in brief: as §1
Pichia kudriavzevii = assay: Antifungal activity against Candida krusei ATCC 6258 measured after 48 hrs by turbidimetric method; conditions: ATCC 6258, 48 h; method in brief: as §1
Staphylococcus aureus = assay: Antibacterial activity against Staphylococcus aureus ATCC 25923 measured after 16 hrs by turbidimetric method; conditions: ATCC 25923, 16 h; method in brief: as §1
Enterococcus faecalis = assay: Antibacterial activity against Enterococcus faecalis ATCC 29212 measured after 16 hrs by turbidimetric method; conditions: ATCC 29212, 16 h; method in brief: as §1
Candida parapsilosis = assay: Antifungal activity against Candida parapsilosis ATCC 22019 measured after 48 hrs by turbidimetric method; conditions: Lodderomyces parapsilosis, ATCC 22019, 48 h; method in brief: as §1

MIC (Bacillus subtilis)	MIC [1]	MIC [2]	MIC (Nakaseomyces glabratus)	MIC (Escherichia coli)	MIC (Enterobacter cloacae)	MIC (Klebsiella pneumoniae)	MIC (Clavispora lusitaniae)	MIC (Candida albicans)	MIC (Pichia kudriavzevii)	MIC (Staphylococcus aureus)	MIC (Enterococcus faecalis)	MIC (Candida parapsilosis)	Structure (SMILES)
> 200 µM	> 200 µM	68.3 µM (≈ 25 µg/mL)	34.2 µM (≈ 12.5 µg/mL)	> 200 µM	> 200 µM	> 200 µM	68.3 µM (≈ 25 µg/mL)	137 µM (≈ 50.1 µg/mL)	137 µM (≈ 50.1 µg/mL)	> 200 µM	> 200 µM	17.1 µM (≈ 6.27 µg/mL)	COC(=O)[C@]1(O)C(=O)[C@]2(CC=C(C)C)C[C@@H](O)C(C)(C)OC2=C1C(C)=O
> 200 µM	> 200 µM	34.2 µM (≈ 12.5 µg/mL)	34.2 µM (≈ 12.5 µg/mL)	> 200 µM	> 200 µM	> 200 µM	68.3 µM (≈ 25 µg/mL)	137 µM (≈ 50.1 µg/mL)	137 µM (≈ 50.1 µg/mL)	> 200 µM	> 200 µM	17.1 µM (≈ 6.27 µg/mL)	COC(=O)[C@@]1(O)C(=O)[C@@]2(CC=C(C)C)C[C@H](O)C(C)(C)OC2=C1C(C)=O
> 200 µM	> 200 µM	> 200 µM	> 200 µM	> 200 µM	> 200 µM	> 200 µM	> 200 µM	> 200 µM	> 200 µM	> 200 µM	> 200 µM	> 200 µM	COC(=O)[C@@]1(O)C(=O)[C@@]2(CC=C(C)C)C[C@@H](O)C(C)(C)OC2=C1C(C)=O
		< 0.5 µM	< 0.5 µM				8.7 µM (≈ 8.04 µg/mL)	< 0.5 µM	< 0.5 µM			< 0.5 µM	C[C@@H]1[C@H](O)[C@@H](C)/C=C/C=C/C=C/C=C/C=C/C=C/C=C/[C@H](O[C@@H]2O[C@H](C)[C@@H](O)[C@H](N)[C@@H]2O)C[C@@H]2O[C@](O)(C[C@@H](O)C[C@@H](O)[C@H](O)CC[C@@H](O)C[C@@H](O)CC(=O)O[C@H]1C)C[C@H](O)[C@H]2C(=O)O [AMPHOTERICIN B]
